Results on 14 compounds are retold here after ChEMBL document CHEMBL1144293, “4-(2-Pyridyl)piperazine-1-benzimidazoles as potent TRPV1 antagonists” (Bioorg Med Chem Lett, 2005).

Data set [1] addresses T1, Transient receptor potential cation channel subfamily V member 1 (Homo sapiens, UniProt Q8NER1). The data set can be described thus: Antagonist activity in pH 5.5-induced FLIPR assays in HEK293 cells expressing human TRPV1. It counts as functional, cell-based. A digest of the protocol:
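Human TRPV1-expressing HEK293 line stimulated by low pH (pH 5.5) as agonist; antagonism measured as inhibition of calcium influx by FLIPR. IC50 reported as mean ± SEM from at least three determinations.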

Data set [2] concerns the target T1, Transient receptor potential cation channel subfamily V member 1. Description: Antagonist activity in capsaicin-induced FLIPR assays in HEK293 cells expressing human TRPV1. It counts as functional, cell-based. A digest of the protocol:
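HEK293 cells stably expressing human TRPV1; channel activated with 100 nM capsaicin and block of the calcium influx read on a fluorometric imaging plate reader (FLIPR). IC50 given as mean ± SEM of at least three determinations.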

A short description of data set [3]: Terminal half life value in rat at single dose of 3 mg/kg intravenously. It counts as ADME, organism-based. Also noted: dose 3 mg/kg, route intravenous. Particulars: in vivo, iv. An outline of the steps: (§1)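 Rat pharmacokinetics: systemic exposure estimated after a single 3 mg/kg intravenous dose and, separately, a single 30 mg/kg oral dose. Parameters derived include Vd, CL, terminal t1/2, Tmax, Cmax and oral bioavailability (F%).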

The nature of data set [4]: Clearance value in rat at single dose of 3 mg/kg intravenously. It counts as ADME, organism-based. The arrangement: dose 3 mg/kg, route intravenous. Particulars: in vivo, iv. An outline of the steps:
as §1

The nature of data set [5]: Cmax value in rat at single dose of 30 mg/kg oral dose. Also noted: dose 30 mg/kg, route oral. It counts as ADME, organism-based. Particulars: in vivo. A digest of the protocol:
as §1

Data set [6] can be described thus: Clearance value in rat at single dose of 3 mg/kg iv dose. Particulars: in vivo.
The nature of data set [7]: Bioavailability in rat (single dose 30 mg/kg p.o.). Particulars: in vivo, po. It counts as ADME, organism-based. An outline of the steps:
as §1

The nature of data set [8]: Time taken for cmax value in rat at single dose of 30 mg/kg oral dose. It counts as ADME, organism-based. Particulars: in vivo. Also noted: dose 30 mg/kg, route oral. An outline of the steps: as §1
A short description of data set [9]: Volume distribution in rat at single dose of 3 mg/kg intravenously. Particulars: in vivo, iv. Also noted: dose 3 mg/kg, route intravenous. It counts as ADME, organism-based. A digest of the protocol: as §1
The nature of data set [10]: Terminal half life value in rat at single dose of 3 mg/kg iv dose. As to conditions: in vivo.
Data set [11] in a line: Bioavailability in rat at single dose of 30 mg/kg orally. Particulars: in vivo, oral.

Broadly, the IC50 is the concentration that inhibits the measured activity by half. Read a high IC50 as a need for much substance. As a reminder, the half-life is the time needed for the level to fall by half in the phase considered. A higher half-life goes with slow loss. In general, clearance refers to the volume of plasma or blood freed of the substance per unit of time. High values mean efficient removal, low ones inefficient removal. The Cmax is the peak of the concentration-time curve. For orientation: bioavailability means dose-corrected exposure relative to a reference, in per cent. One may read the Tmax as the time at which the peak concentration occurs. Broadly, the Vd is a proportionality between amount in the body and measured concentration, not a real space. Read a low Vd as little distribution into tissue.

T1 sequence (Q8NER1 whole entry): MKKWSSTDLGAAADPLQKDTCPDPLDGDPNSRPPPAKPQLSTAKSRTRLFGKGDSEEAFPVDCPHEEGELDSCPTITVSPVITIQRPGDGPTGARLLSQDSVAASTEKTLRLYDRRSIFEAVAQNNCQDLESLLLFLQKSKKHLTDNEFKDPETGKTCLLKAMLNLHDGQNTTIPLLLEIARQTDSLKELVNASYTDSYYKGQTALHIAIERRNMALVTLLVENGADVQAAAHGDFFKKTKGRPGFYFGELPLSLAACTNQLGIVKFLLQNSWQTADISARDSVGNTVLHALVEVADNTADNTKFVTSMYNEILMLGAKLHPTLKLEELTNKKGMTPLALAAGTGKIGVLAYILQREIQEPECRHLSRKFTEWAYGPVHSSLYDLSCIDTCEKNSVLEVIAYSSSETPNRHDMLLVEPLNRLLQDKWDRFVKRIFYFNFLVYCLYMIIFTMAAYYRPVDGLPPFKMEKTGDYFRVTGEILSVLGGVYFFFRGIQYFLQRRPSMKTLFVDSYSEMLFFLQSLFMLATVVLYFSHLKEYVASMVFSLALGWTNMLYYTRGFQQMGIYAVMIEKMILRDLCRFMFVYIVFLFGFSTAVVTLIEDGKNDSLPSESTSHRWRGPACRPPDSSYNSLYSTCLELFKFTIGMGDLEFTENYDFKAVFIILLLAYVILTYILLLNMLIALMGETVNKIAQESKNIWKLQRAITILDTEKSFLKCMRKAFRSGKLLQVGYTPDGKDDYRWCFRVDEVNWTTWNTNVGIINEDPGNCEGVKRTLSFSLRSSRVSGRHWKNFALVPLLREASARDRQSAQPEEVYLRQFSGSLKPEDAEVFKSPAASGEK

For `CC(C)(C)c1ccc2oc(N3CCN(c4ncccc4Cl)CC3)nc2c1`, the IC50 is above 10000 nM in [1] and 2140 nM in data set [2].
Turning to `C[C@@H]1CN(c2ncccc2Cl)CCN1c1nc2cc(C(C)(C)C)ccc2o1`, the IC50 in [1] was 1410 nM.
As to `C[C@@H]1CN(c2nsnc2Cl)CCN1c1nc2ccc(C(C)(C)C)cc2[nH]1`, the IC50 in [1] is above 10000 nM; in data set [2], 776 nM.
The matching figures for `Cc1cc2nc(N3CCN(c4ncccc4Cl)C[C@H]3C)[nH]c2cc1C`: 10000 nM and 113 nM.
The matching figures for `Cc1cc2nc(N3CCN(c4ncccc4Cl)CC3)n(C)c2cc1C`: above 25000 nM and 5450 nM.
The compound `C[C@@H]1CN(c2ncccc2Cl)CCN1c1nc2ccc(Cl)cc2[nH]1` came in with an IC50 in [2] of 325 nM.
As for `Cc1cc2nc(N3CCN(c4ncccc4Cl)C[C@@H]3C)[nH]c2cc1C`, the IC50 in [1] is above 25000 nM; in data set [2] it was 5770 nM.
As to `C[C@@H]1CN(c2ncccc2Cl)CCN1c1nc2ccc(C(C)(C)C)cc2[nH]1`, the half-inhibitory concentration (IC50) was determined as 104 nM in [1] and 90.4 nM in data set [2]. Moreover, the half-life in [3] is 35.4 min; in data set [10] it was 36 min. Also, the clearance is 134 mL/min/kg in [4] and 133 mL/min/kg in data set [6]. For the same compound, in [5], the Cmax amounted to 300 ng/mL. Also, the bioavailability in data set [7] and in data set [11] was 19.7% each time. Besides, the Tmax in data set [8] came to 3 h. Further, the Vd in data set [9] stood at 6.87 L/kg.
For `C[C@@H]1CN(c2ncccc2C(F)(F)F)CCN1c1nc2ccc(C(C)(C)C)cc2[nH]1`, the IC50 in data set [1] was 1780 nM; in [2], 32.4 nM.
In the same order, the values of `CC(C)(C)c1ccc2nc(N3CCN(c4ncccc4Cl)CC3)[nH]c2c1` are 1690 nM and 136 nM.
In turn, `COc1ccc2nc(N3CCN(c4ncccc4Cl)C[C@H]3C)[nH]c2c1` registered an IC50 in data set [2] of 665 nM.
With `Cc1cccnc1N1CCN(c2nc3ccc(C(C)(C)C)cc3[nH]2)[C@H](C)C1`, in data set [1], the IC50 was 597 nM.
Regarding `CC(C)(C)c1ccc(NC(=O)N2CCN(c3ncccc3Cl)CC2)cc1`, the bioavailability in data set [7] is 15%.
With `C[C@H]1CN(c2ncccc2Cl)CCN1c1nc2ccc(C(C)(C)C)cc2[nH]1`, the IC50 in data set [1] amounted to 3610 nM; in data set [2], 948 nM.
